Published values gathered from unrelated publications.
Protocols differ between the studies behind these lines.
Organism: Escherichia coli
Observed: microbial growth

Compound | method | cells | strain | time | setting | MIC
CC(C)Oc1c(NC(=O)c2ccc(NC(=O)[C@H](CC(N)=O)NC(=O)c3ccc(NC(=O)c4cc(=O)c(O)c[nH]4)cc3)cc2)ccc(C(=O)Nc2ccc(C(=O)O)cc2)c1O | – | – | DSM1116 | – | – | > 64 µg/mL
O=C(O)c1cn(C2CC2)c2cc(N3CCNCC3)c(F)cc2c1=O | broth dilution | – | – | 24 h | – | 4.72 µM
COc1c(C)c(OC(=O)c2ccc(C)cc2)c(C)c(O)c1C(=O)/C=C/c1ccccc1 | broth dilution | – | ATCC25922 | – | – | 5000 µg/mL
Cc1c(CN(C)C(=O)/C=C/c2cnc3c(c2)CC(CCN)C(=O)N3)oc2ccccc12.Cl (stereo not drawn) | broth dilution | – | BAA2469 | – | clinical isolate | 2 µg/mL
Cc1ccccc1NCc1ccc(Oc2ccccn2)cc1 | – | – | – | – | – | > 25 µg/mL
CC1(C)S[C@@H]2[C@H](NC(=O)[C@H](N)c3ccccc3)C(=O)N2[C@H]1C(=O)O | broth dilution | – | MG1655 | – | – | 4 µg/mL
Cc1ccc2nc(-c3ccccc3Cl)[nH]c2c1 | broth dilution | – | ATCC25922 | – | – | 64 µg/mL
CCCCCCC#Cc1cncc(-c2nnc(SCc3ccc(Cl)cc3)n2C2CC2)c1 | – | – | – | – | – | ≥ 20 µg/mL
CC1=NN(CNc2ccc(O)cc2)C(=O)C1=NNn1c(-c2ccccc2)nc2ccccc2c1=O | broth dilution | – | – | 24 h | – | 107 µM
CN[C@H](CC(C)C)C(=O)N[C@H]1C(=O)N[C@@H](CC(N)=O)C(=O)N[C@H]2C(=O)N[C@H]3C(=O)N[C@H](C(=O)N[C@H](C(=O)O)c4cc(O)cc(O)c4-c4cc3ccc4O)[C@H](O)c3ccc(c(Cl)c3)Oc3cc2cc(c3O[C@@H]2O[C@H](CO)[C@@H](O)[C@H](O)[C@H]2O[C@H]2C[C@](C)(N)[C@H](O)[C@H](C)O2)Oc2ccc(cc2Cl)[C@H]1O | broth dilution | – | ATCC25922 | 18 h | – | > 32 µg/mL
CN(C)[C@@H]1C(O)=C(C(N)=O)C(=O)[C@@]2(O)C(O)=C3C(=O)c4c(O)cccc4[C@@](C)(O)[C@H]3C[C@@H]12 | – | – | ATCC25922 | – | – | 4 µg/mL
C[C@@H](O)[C@H]1C(=O)N2C(C(=O)O)=C(SCCN=CN)C[C@H]12 | broth dilution | – | KCTC1682 | 16 h | – | 0.5 µM
CC(C)Oc1c(NC(=O)c2ccc(NC(=O)[C@H](CC(N)=O)NC(=O)c3ccc(C#Cc4ccc(C#N)cc4)cc3)cc2)ccc(C(=O)Nc2ccc(C(=O)O)cc2)c1O | – | – | DSM1116 | – | – | 0.06 µg/mL
Cc1ccc2nc(-c3ccc(Cl)cc3)n(Cc3ccccc3Cl)c2c1 | broth dilution | – | ATCC25922 | – | – | 64 µg/mL
N=C(N)c1ccc(OCc2ccc(COc3ccc(C(=N)N)cc3)cc2)cc1 | – | – | BW25113 | – | – | ≥ 200 µg/mL
Cc1ccc2nc(-c3c(F)cccc3Cl)[nH]c2c1 | broth dilution | – | ATCC25922 | – | – | 128 µg/mL
N=C(N)c1ccc(OCCCCCCCCCCCOc2ccc(C(=N)N)cc2)cc1 | – | – | BW25113 | – | – | 50 µg/mL
NC1CCCCc2c1[nH]c1ccc(Br)cc21 (stereo not drawn) | broth dilution | – | ATCC25922 | – | – | 16 µg/mL
CC(C)Oc1c(-n2cc(-c3ccc(NC(=O)C(CC(N)=O)NC(=O)c4ccc(NC(=O)c5ccc(C#N)cc5)cc4)cc3)nn2)ccc(C(=O)Nc2ccc(C(=O)O)cc2)c1O (stereo not drawn) | – | – | DSM1116 | – | – | 0.06 µg/mL
CCCCCCC/C=C/C(=O)N1C(=O)/C(=C(/C)O)C(=O)C1Cc1ccc(O)cc1 (stereo not drawn) | – | K12 | K12 | – | – | > 200 µg/mL
C=CCn1c(-c2ccc(Cl)c(Cl)c2)nc2ccccc21 | broth dilution | – | ATCC25922 | – | – | 64 µg/mL
CO[C@H]1O[C@H](COC(c2ccccc2)(c2ccccc2)c2ccccc2)[C@@H](OC(=O)c2ccc(C(C)(C)C)cc2)[C@H](OC(=O)c2ccc(C(C)(C)C)cc2)[C@H]1OC(=O)c1ccc(C(C)(C)C)cc1 | broth dilution | – | – | – | – | 1 µg/mL
CNC(=O)c1cc(Oc2ccc(NC(=O)Nc3ccc(Cl)c(C(F)(F)F)c3)cc2)ccn1 | – | – | CFT073 | – | – | > 100 µM
Clc1ccc(Cn2c(-c3ccc(Cl)cc3)nc3ccccc32)cc1 | broth dilution | – | ATCC25922 | – | – | 16 µg/mL
CC(=O)Nc1ncc([N+](=O)[O-])s1 | – | – | – | – | – | < 50 µM
CC(C)COc1c(NC(=O)c2ccc(NC(=O)[C@H](CC(N)=O)NC(=O)c3ccc(NC(=O)c4ccc(C#N)cc4)cc3)cc2)ccc(C(=O)Nc2ccc(C(=O)O)cc2)c1O | – | – | DSM1116 | – | – | 0.25 µg/mL
Cc1ccc(C)n1-c1ccc(-c2nnc(-c3c(Cl)cccc3Cl)[nH]2)cc1 | broth dilution | – | ATCC10536 | 18 h | – | 62.5 µg/mL

Compound | method | cells | strain | time | setting | MIC
CC(C)Oc1c(NC(=O)c2ccc(NC(=O)[C@H](CC(N)=O)NC(=O)c3ccc(NC(=O)c4ccc(C#N)cc4)cc3)cc2)ccc(C(=O)Nc2cc(C(=O)O)n(C)c2)c1O | – | – | DSM1116 | – | – | 0.5 µg/mL
CC1=NN(CNc2ccc(C(=O)O)cc2)C(=O)C1=NNn1c(-c2ccccc2)nc2ccccc2c1=O | broth dilution | – | – | 24 h | – | 50.5 µM
N=C(N)c1ccc(OCCC(CCOc2ccc(C(=N)N)cc2)c2ccccc2)cc1 (stereo not drawn) | – | – | BW25113 | – | – | > 200 µg/mL
C=CCn1c(-c2ccc(OC)c(OC)c2)nc2ccccc21 | broth dilution | – | ATCC25922 | – | – | 128 µg/mL
N=C(N)c1ccc(OCc2cccc(COc3ccc(C(=N)N)cc3)c2)cc1 | – | – | BW25113 | – | – | > 200 µg/mL
CCCCCCCC(=O)Oc1c(C)c(O)c(C(=O)/C=C/c2ccccc2)c(OC)c1C | broth dilution | – | ATCC25922 | – | – | 5000 µg/mL
Cc1ccc2nc(-c3ccc(Cl)cc3)n(Cc3ccccc3)c2c1 | broth dilution | – | ATCC25922 | – | – | 16 µg/mL
CCCCCCC#Cc1cncc(-c2nnc(SCc3ccc(C#N)cc3)n2C)c1 | – | – | – | – | – | ≥ 20 µg/mL
C=CCOc1c(C)c(O)c(C(=O)/C=C/c2ccccc2)c(OC)c1C | broth dilution | – | ATCC25922 | – | – | 5000 µg/mL
CC(C)Oc1c(NC(=O)c2ccc(NC(=O)[C@H](CC(N)=O)NC(=O)c3ccc(NC(=O)c4cccc([N+](=O)[O-])c4)cc3)cc2)ccc(C(=O)Nc2ccc(C(=O)O)cc2)c1O | – | – | DSM1116 | – | – | > 64 µg/mL
CC(C)(O/N=C(\C(=O)N[C@@H]1C(=O)N2C(C(=O)[O-])=C(C[n+]3ccccc3)CS[C@H]12)c1csc(N)n1)C(=O)O | broth dilution | – | ATCC25922 | – | – | 0.25 µg/mL
CC(C)Oc1c(NC(=O)c2ccc(NC(=O)[C@H](CC(N)=O)NC(=O)c3ccc(NC(=O)c4cccc(N)c4)cc3)cc2)ccc(C(=O)Nc2ccc(C(=O)O)cc2)c1O | – | – | DSM1116 | – | – | 32 µg/mL
CCCCC(=O)N1C(=O)/C(=C(/C)O)C(=O)C1CC(C)C (stereo not drawn) | – | K12 | K12 | – | – | > 200 µg/mL
CCn1cc(C(=O)O)c(=O)c2cc(F)c(N3CCNCC3)cc21 | broth dilution | – | ATCC10536 | 18 h | – | ≤ 1 µg/mL
CC(C)Oc1c(NC(=O)c2ccc(NC(=O)[C@H](CC(N)=O)NC(=O)c3ccc(NC(=O)c4ccc(C#N)cc4)cc3)cc2)ccc(C(=O)Nc2cccc(C(=O)O)c2)c1O | – | – | DSM1116 | – | – | 0.5 µg/mL
N=C(N)c1ccc(OCc2cc(Br)cc(COc3ccc(C(=N)N)cc3)c2)cc1 | broth dilution | – | W3110 | – | – | 100 µg/mL
Cc1ccc2nc(-c3ccc(Cl)cc3)[nH]c2c1 | broth dilution | – | ATCC25922 | – | – | 256 µg/mL
N=C(N)c1ccc(OCc2cc(COc3ccc(C(=N)N)cc3)cc(-c3ccccc3)c2)cc1 | – | – | BW25113 | – | – | ≥ 100 µg/mL
COc1c(C)c(OC(C)=O)c(C)c(OC(C)=O)c1C(=O)/C=C/c1ccccc1 | broth dilution | – | ATCC25922 | – | – | 5000 µg/mL
N=C(N)c1ccc(OCc2ccc(-c3ccccc3)cc2COc2ccc(C(=N)N)cc2)cc1 | broth dilution | – | ATCC25922 | – | – | 200 µg/mL
Cc1ccc(C)n1-c1ccc(C(=O)NNC=O)cc1 | broth dilution | – | ATCC10536 | 18 h | – | 31.2 µg/mL
COc1ccc(NCc2ccc(Oc3ccccn3)cc2)cc1 | – | – | – | – | – | > 25 µg/mL
C[C@@H](O)[C@H]1C(=O)N2C(C(=O)O)=C(S[C@@H]3CN[C@H](C(=O)N(C)C)C3)[C@H](C)[C@H]12 | broth dilution | – | ATCC25922 | – | – | ≤ 0.125 µg/mL
Cc1ccc(NCc2ccc(Oc3ccccn3)cc2)cc1 | – | – | – | – | – | > 25 µg/mL
CCCCCCC/C=C/C(=O)N1C(=O)/C(=C(\O)c2ccc(OCOCCOC)cc2)C(=O)C1CC(C)C (stereo not drawn) | – | K12 | K12 | – | – | > 200 µg/mL
N=C(N)c1cccc(OCc2ccccc2COc2cccc(C(=N)N)c2)c1 | broth dilution | – | BW25113 | – | – | > 200 µg/mL
O=C(CCCCCCCC[P+](c1ccccc1)(c1ccccc1)c1ccccc1)Nc1cc(O)c(O)c(O)c1.[Br-] | broth dilution | – | ATCC25922 | 18 h | – | > 32 µg/mL
